Experiments:
[1] = Stability of MX in human plasma QCs; type: in vitro ADME; settings: for recoveries of QC samples: three concentrations (3.50, 45.0 and 450 ng/ml)
How it was run: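 Plasma QCs were prepared in pooled human plasma with 10% 0.100 N HCl and held on the bench (23 °C), in the autosampler (15 °C), through freeze-thaw cycles (−70 to 23 °C) or at −70 °C. Samples were derivatised with 4-(N,N-diethylamino)benzaldehyde (70 °C, 1 h), extracted into MTBE and run by MRM LC-MS/MS. The mean MX/MX-d3 peak-area ratio (n = 6) relative to freshly prepared QCs is given as percent recovery.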

[2] = Phase I clinical trial pharmacokinetic study of MX; type: in vivo, human; settings: for Measured [MX] First analysis / Measured [MX] Re-analysis after 9 months: patient plasma; for Measured [MX] Re-analysis after 9 months: after 9-month storage at −70 °C
How it was run: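 Heparinised blood was iced, spun (1500 × g, 4 °C, 5 min), and plasma stored at −70 °C. Plasma was derivatised and assayed by LC-MS/MS against a calibration curve. Infusion data were fitted one-compartment; 1-h data were analysed by NCA.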

[3] = Stability of MX in human whole blood kept in ice bath before centrifugation; type: in vitro ADME
How it was run: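 From one patient, five 2-ml lithium-heparin blood tubes were drawn 70 min after infusion and kept in an ice bath. They were centrifuged 0, 30, 60, 90 and 120 min after drawing (1500 × g, 4 °C, 5 min). Plasma was analysed later by the derivatisation LC-MS/MS method, and the mean, SD and %CV were calculated.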

[4] = Stability of MX stock solution; type: physicochemical; settings: for Recovery ± SD (n = 6): Stock solution 2.00 mg/ml
How it was run: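 The 2.00 mg/ml stock was stored at 4 °C or at 23 °C, then serially diluted to 45.0 ng/ml in 1% formic acid. It was derivatised with IS and analysed by MRM LC-MS/MS. Six parallel measurements gave the mean analyte/IS peak-area ratio, expressed as percent recovery against freshly prepared stock.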

[5] = clinical trials, TMZ dosing regimen 150 mg/m^2/day; cited from earlier work
[6] = patients, 1-h iv infusion, 20 patients (46 cycles), with oral TMZ

**Q.** Which results are given for `CON` [MX, Methoxyamine]?
**A.** Recovery ± SD (n = 6) ([1]; High QC 450 ng/ml plasma, Autosampler 15 °C, 3 days): 96.9 ±3%; Recovery ± SD (n = 6) ([1]; High QC 450 ng/ml plasma, Bench-top 23 °C, 18 hours): 95.7 ± 2%; Recovery ± SD (n = 6) ([1]; High QC 450 ng/ml plasma, Deep freezer (Long-term) −70 °C, 5 months): 103 ± 2%; Recovery ± SD (n = 6) ([1]; High QC 450 ng/ml plasma, Freeze & thaw −70 to 23 °C, 3 cycles): 96.2 ± 2%; Recovery ± SD (n = 6) ([1]; Low QC 3.50 ng/ml plasma, Autosampler 15 °C, 3 days): 90.7 ±6%; Recovery ± SD (n = 6) ([1]; Low QC 3.50 ng/ml plasma, Bench-top 23 °C, 18 hours): 89.4 ± 4%; Recovery ± SD (n = 6) ([1]; Low QC 3.50 ng/ml plasma, Deep freezer (Long-term) −70 °C, 5 months): 95.7 ±3%; Recovery ± SD (n = 6) ([1]; Low QC 3.50 ng/ml plasma, Freeze & thaw −70 to 23 °C, 3 cycles): 96.6 ± 2%; Recovery ± SD (n = 6) ([1]; Mid QC 45.0 ng/ml plasma, Autosampler 15 °C, 3 days): 94.5 ± 5%; Recovery ± SD (n = 6) ([1]; Mid QC 45.0 ng/ml plasma, Bench-top 23 °C, 18 hours): 94.5 ± 4%; Recovery ± SD (n = 6) ([1]; Mid QC 45.0 ng/ml plasma, Deep freezer (Long-term) −70 °C, 5 months): 101 ± 2%; Recovery ± SD (n = 6) ([1]; Mid QC 45.0 ng/ml plasma, Freeze & thaw −70 to 23 °C, 3 cycles): 94.4 ± 2%; recoveries of QC samples ([1]; autosampler (15 °C)): 90.7–96.9%; recoveries of QC samples ([1]; bench top): 89.4–95.7%; recoveries of QC samples ([1]; long-term storage (5 months)): 95.7–103%; recoveries of QC samples ([1]; three freeze-and-thaw cycles (−70 to 23 °C)): 94.4–96.6%; Measured [MX] First analysis ([2]; sampling 0.250 h): 5.36 ng/mL; Measured [MX] Re-analysis after 9 months ([2]; sampling 0.250 h): 5.69 ng/mL; Measured [MX] First analysis ([2]; sampling 0.500 h): 8.95 ng/mL; Measured [MX] Re-analysis after 9 months ([2]; sampling 0.500 h): 10.2 ng/mL; Measured [MX] First analysis ([2]; sampling 0.750 h): 16.2 ng/mL; Measured [MX] Re-analysis after 9 months ([2]; sampling 0.750 h): 18.2 ng/mL; Measured [MX] First analysis ([2]; sampling 0.983 h): 20.5 ng/mL; Measured [MX] Re-analysis after 9 months ([2]; sampling 0.983 h): 22.1 ng/mL; Measured [MX] First analysis ([2]; sampling 1.17 h): 25 ng/mL; Measured [MX] Re-analysis after 9 months ([2]; sampling 1.17 h): 27.1 ng/mL; Measured [MX] First analysis ([2]; sampling 2.00 h): 24.2 ng/mL; Measured [MX] Re-analysis after 9 months ([2]; sampling 2.00 h): 24.3 ng/mL; Measured [MX] First analysis ([2]; sampling 4.00 h): 18.3 ng/mL; Measured [MX] Re-analysis after 9 months ([2]; sampling 4.00 h): 20 ng/mL; Measured [MX] First analysis ([2]; sampling 6.00 h): 19 ng/mL; Measured [MX] Re-analysis after 9 months ([2]; sampling 6.00 h): 19.5 ng/mL; Measured [MX] First analysis ([2]; sampling 8.00 h): 18.9 ng/mL; Measured [MX] Re-analysis after 9 months ([2]; sampling 8.00 h): 17.5 ng/mL; Measured [MX] First analysis ([2]; sampling 12.0 h): 15.6 ng/mL; Measured [MX] Re-analysis after 9 months ([2]; sampling 12.0 h): 16.2 ng/mL; Measured [MX] First analysis ([2]; sampling 24.0 h): 13.3 ng/mL; Measured [MX] Re-analysis after 9 months ([2]; sampling 24.0 h): 13.2 ng/mL; Measured [MX] First analysis ([2]; sampling 48.0 h): 9.46 ng/mL; Measured [MX] Re-analysis after 9 months ([2]; sampling 48.0 h): 10 ng/mL; Measured [MX] First analysis ([2]; sampling 72.0 h): 6.56 ng/mL; Measured [MX] Re-analysis after 9 months ([2]; sampling 72.0 h): 6.46 ng/mL; Measured [MX] First analysis ([2]; sampling 96.0 h): 4.46 ng/mL; Measured [MX] Re-analysis after 9 months ([2]; sampling 96.0 h): 4.76 ng/mL; Measured [MX] First analysis ([2]; sampling 120 h): 3.55 ng/mL; Measured [MX] Re-analysis after 9 months ([2]; sampling 120 h): 3.69 ng/mL; Measured [MX] First analysis ([2]; sampling 168 h): 2.11 ng/mL; Measured [MX] Re-analysis after 9 months ([2]; sampling 168 h): 2.29 ng/mL; Measured [MX] First analysis ([2]; sampling 192 h): 1.55 ng/mL; Measured [MX] Re-analysis after 9 months ([2]; sampling 192 h): 1.76 ng/mL; Measured [MX] First analysis ([2]; sampling 216 h): 1.22 ng/mL; Measured [MX] Re-analysis after 9 months ([2]; sampling 216 h): 1.39 ng/mL; mean Cmax [2, 6]: 14.98 ng/mL; mean t1/2 [2, 6]: 54.21 h; changes in MX concentration in human whole blood ([3]; over a period of 2 hours, samples kept in an ice bath): no significant changes; measured MX concentration, mean value ([3]; patient blood, ice bath, centrifuged 0-120 min after drawing, SD 0.1 ng/ml): 10.5 ng/mL; Recovery ± SD (n = 6) ([4]; Bench-top 23 °C, 18 hours): 98.4 ± 6%; Recovery ± SD (n = 6) ([4]; Refrigerator 4 °C, 5 months): 96.4 ± 7%; recoveries of stock solutions ([4]; refrigerator (4 °C) and bench top (23 °C)): 96.4–98.4%

**Q.** Which “maximum concentrations (Cmax) in human plasma” value [5] does the source give for `Cn1nnc2c(C(N)=O)ncn2c1=O` [TMZ, Temozolomide] here?
**A.** below 10 μg/ml
